Data on 9 compounds can be found in ChEMBL document CHEMBL1139616, “Nitrone derivatives of trolox as neuroprotective agents” (Bioorg Med Chem Lett, 2005).

Holding throughout (type): functional
For experiment [1], the species on record is Rattus norvegicus. The experiment can be described thus: In vitro inhibitory concentration against Total peroxyl radical-trapping antioxidant parameter(TRAP). The method in brief:
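Total peroxyl radical-trapping antioxidant parameter taken from spectrophotometric reading at 417 nm of the ABTS cation radical, which forms by one-electron oxidation.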

For experiment [2], the species on record is Rattus norvegicus. The experiment can be described thus: In vitro inhibitory concentration against lipid peroxidation (LPO). The method in brief: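 Brain mitochondria from male LATI Wistar rats (0.3 mg protein) in 25 mM Tris–HCl pH 7.4 with 0.2 mM ascorbic acid, with or without compound. Peroxidation started with 0.2 mM FeSO4, 60 min at 37 °C. Stopped with 20% TCA, centrifuged, supernatant boiled 20 min with 0.5% thiobarbituric acid. TBA-reactive products read at 535 nm.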

The species named for experiment [3] is Rattus norvegicus. The experiment can be described thus: In vitro inhibitory concentration against hydroxyl radical (-OH); (na: not active).
Experiment [4] is filed under the species Rattus norvegicus. The experiment can be described thus: In vitro inhibitory concentration against peroxynitrite (ONOO-): using pyrogallol red bleaching assay; (na: not active). The procedure, abridged:
(§1)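 Peroxynitrite scavenging measured as pyrogallol red bleaching at 542 nm. ONOO- prepared essentially by the Hughes and Nicklin method.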

Experiment [5] is filed under the species Rattus norvegicus. The experiment can be described thus: In vitro inhibitory concentration against hydroxyl radical (-OH).
The species named for experiment [6] is Rattus norvegicus. The experiment can be described thus: In vitro inhibitory concentration against peroxynitrite (ONOO-): using pyrogallol red bleaching assay. The method in brief: as §1
Experiment [7] is filed under the species Rattus norvegicus. The experiment can be described thus: In vitro inhibitory concentration against NO ([…]); (na: not active). The method in brief: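 NO generated by thermal breakdown of cupferron (0.2% in ethanol) at 40 °C. Samples at 0.3–100 mM in ethanol mixed with Griess–Ilosvay reagent (0.2% N-(1-naphthyl)ethylenediamine in 0.4 M HCl plus 2% sulfanilamide in 4 M HCl). Free NO estimated indirectly from its nitrite/nitrate products, absorbance read at 540 nm.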

As to `CC(=O)Oc1c(C)c(C)c2c(c1C)CCC(C)(/C=[N+](\[O-])C(C)(C)C)O2` (configuration not stated), the IC50 in experiment [1] is 895 µM; in experiment [2], 10 µM; in experiment [3] it was “Not Active”; in experiment [4] it was “Not Active”.
As to `Cc1c(C)c2c(c(C)c1O)CCC(C)(C(=O)O)O2` (configuration not stated) [TROLOX], the IC50 in experiment [1] worked out at 10 µM; in experiment [5] it was 60 µM; in experiment [2], 25 µM; in experiment [6], 550 µM.
On to `CC(C)(C)/[N+]([O-])=C/c1ccccc1`, for which the IC50 in experiment [1] is 3060 µM; in experiment [5], 43000 µM; in experiment [2], 16 µM; in experiment [4], “Not Active”.
Regarding `Cc1c(C)c2c(c(C)c1O)CCC(C)(/C=[N+](\[O-])C(C)(C)C)O2` (configuration not stated), the IC50 was 5.5 µM in experiment [1], 170 µM in experiment [5], 2 µM in experiment [2] and 3200 µM in experiment [6].
In the case of `CC(=O)Oc1c(C)c(C)c2c(c1C)CCC(C)(/C=[N+](\[O-])C1CC1)O2` (configuration not stated), the IC50 was 117 µM in experiment [1], 3.7 µM in experiment [2], “Not Active” in experiment [3] and 590 µM in experiment [6].
In the same order, the values of `COc1c(C)c(C)c2c(c1C)CCC(C)(/C=[N+](\[O-])C1CC1)O2` (configuration not stated) are 296 µM, 20 µM, “Not Active” and 1200 µM.
With `CC(C)(C)/[N+]([O-])=C/c1ccc(S(=O)(=O)[O-])cc1S(=O)(=O)[O-].[Na+].[Na+]`, the half-maximal inhibitory concentration (IC50) in experiment [1] was 437 µM; in experiment [5], 1500 µM; in experiment [2], 5490 µM; in experiment [7], “Not Active”; in experiment [4], “Not Active”.
In the case of `Cc1c(C)c2c(c(C)c1O)CCC(C)(/C=[N+](\[O-])C1CC1)O2` (configuration not stated), the IC50 turned out to be 6 µM in experiment [1], 150 µM in experiment [5], 0.68 µM in experiment [2] and 1100 µM in experiment [6].
Turning to `COc1c(C)c(C)c2c(c1C)CCC(C)(/C=[N+](\[O-])C(C)(C)C)O2` (configuration not stated), the IC50 in experiment [1] is 2940 µM; in experiment [2], 23 µM; in experiment [3], “Not Active”; in experiment [6], 3700 µM.

In general, IC50 refers to the concentration that inhibits the measured activity by half. A low value points to inhibition by little substance.
